pIC50: −log10 of the molar value. Calls of active or inactive are those of the source. The calls are words filed in the database; no cut-off is given here.
What was measured:
[1] = test system: Entamoeba histolytica; assay: Antiparasitic activity against Entamoeba histolytica HM-1:IMSS trophozoites assessed as parasite growth inhibition at 50 uM after 48 hrs by ATP bioluminescence-based CellTiter-Glo luminescent cell viability assay relative to control; assay type: functional; conditions: for inhibition of growth at 50 µM: read-out: GI
Summary of the method: (§1)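 Trophozoites kept axenically in TYI-S-33 with penicillin and streptomycin. Each well held 5000 trophozoites and was incubated 48 h at 37 °C under anaerobic conditions in a GasPak pouch. Read-out was CellTiter-Glo ATP luminescence. Controls were 0.5% DMSO vehicle and 30 μM metronidazole. Primary screen at 50 μM in duplicate; hits were those above 50% inhibition. EC50 came from triplicate 8-point series (0.39–50 μM) and dose-response curves.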

[2] = test system: Giardia intestinalis; assay: Antiparasitic activity against Giardia lamblia WB trophozoites assessed as parasite growth inhibition at 50 uM after 48 hrs by ATP bioluminescence-based CellTiter-Glo luminescent cell viability assay relative to control; assay type: functional; conditions: Giardia duodenalis; for inhibition of growth at 50 µM: read-out: GI; summary of the method: as §1
[3] = test system: Trichomonas vaginalis; assay: Antiparasitic activity against Trichomonas vaginalis assessed as parasite growth inhibition at 50 uM after 24 hrs by hemacytometer relative to control; assay type: functional; conditions: read-out: GI
Summary of the method: (§2)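 G3 strain cultured in TYM Diamond's medium in 15 mL tubes, with compound in DMSO. Controls were untreated and 0.1% DMSO. After 24 h, cells were counted by hemacytometer and normalized to the DMSO controls. Screening was at 50 μM. IC50 came from titrations of 5–40 μM with variable-slope regression, 4 independent trials on different days, and was then re-confirmed.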

[4] = test system: Giardia intestinalis; assay: Antiparasitic activity against Giardia lamblia WB trophozoites assessed as parasite growth inhibition after 48 hrs by ATP bioluminescence-based CellTiter-Glo luminescent cell viability assay; assay type: functional, organism-based; conditions: Giardia duodenalis; summary of the method: as §1
[5] = test system: Naegleria fowleri; assay: Antiparasitic activity against Naegleria fowleri KUL trophozoites assessed as parasite growth inhibition after 48 hrs by ATP bioluminescence-based CellTiter-Glo luminescent cell viability assay; assay type: functional, organism-based
Summary of the method: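 Strain KUL trophozoites cultured axenically in Nelson's medium with 10% FBS at 37 °C. Each well held 10 000 trophozoites, incubated under aerobic conditions without the anaerobe pouch. Read-out was CellTiter-Glo luminescence. Positive control was 50 μM amphotericin B. Hits were serially diluted in triplicate, 8 points from 0.39 to 50 μM, and EC50 was taken from dose-response curves.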

[6] = test system: Lacticaseibacillus rhamnosus; assay: Toxicity in Lactobacillus rhamnosus ATCC 53103 at 100 uM measured after overnight incubation by disc diffusion method; assay type: organism-based, GG; conditions: in vivo
Summary of the method: (§3)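 Grown in Lactobacilli MRS at 37 °C under anaerobic conditions. Blank 6 mm discs were soaked 20 min at room temperature in a 100 μM working dilution in medium. Discs were placed on streaked agar alongside DMSO vehicle and antibiotic discs (levofloxacin, gentamicin), incubated overnight at 37 °C, and zones of inhibition measured in mm.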

[7] = test system: Lactobacillus acidophilus; assay: Toxicity in Lactobacillus acidophilus ATCC 43560 at 100 uM measured after overnight incubation by disc diffusion method; assay type: organism-based; conditions: in vivo; summary of the method: as §3
[8] = test system: Limosilactobacillus reuteri; assay: Toxicity in Lactobacillus reuteri ATCC 23272 at 100 uM measured after overnight incubation by disc diffusion method; assay type: organism-based; conditions: in vivo; summary of the method: as §3
[9] = test system: Escherichia coli; assay: Toxicity in Escherichia coli K-12 MG1655 at 100 uM measured after overnight incubation by disc diffusion method; assay type: organism-based, K-12 substr. MG1655; conditions: in vivo
Summary of the method: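 Grown in Luria broth at 37 °C under aerobic conditions. Blank 6 mm discs were soaked 20 min at room temperature in a 100 μM working dilution in medium. Discs were placed on streaked agar alongside DMSO vehicle and antibiotic discs (levofloxacin, gentamicin), incubated overnight at 37 °C, and inhibition zones measured in mm.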

[10] = test system: Aspergillus parasiticus; assay: Antifungal activity against Aspergillus parasiticus NRRL5862 assessed as fungal growth at 500 uM after 48 hrs by microtiter plate liquid bioassay (reference value: 100%); assay type: functional
Summary of the method: (§4)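 A. parasiticus grown at 35 °C on PDA. Liquid assay in RPMI 1640, 3 × 104 to 5 × 10^4 CFU per mL, triplicate wells, 35 °C. Compounds in DMSO (<2% in media). No-treatment wells carry matched DMSO. Wells scored visually 0–4 versus the no-treatment control: 0 clear, 1 25%, 2 50%, 3 75%, 4 no reduction. Scoring follows CLSI M38-A.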

[11] = test system: Saccharomyces cerevisiae; assay: Antifungal activity against Saccharomyces cerevisiae BY4741 assessed as fungal growth at 500 uM after 48 hrs by microtiter plate liquid bioassay (reference value: 100%); assay type: functional
[12] = test system: Saccharomyces cerevisiae; assay: Antifungal activity against Saccharomyces cerevisiae BY4741 assessed as fungal growth at 500 uM after 24 hrs by microtiter plate liquid bioassay (reference value: 100%); assay type: functional
[13] = test system: Aspergillus parasiticus; assay: Antifungal activity against Aspergillus parasiticus NRRL5862 assessed as fungal growth at 500 uM after 24 hrs by microtiter plate liquid bioassay (reference value: 100%); assay type: functional; summary of the method: as §4
[14] = test system: Trichomonas vaginalis; assay: Antiparasitic activity against Trichomonas vaginalis assessed as parasite growth inhibition after 24 hrs by hemacytometer; assay type: functional, organism-based; summary of the method: as §2
[15] = test system: Saccharomyces cerevisiae; assay: Antifungal activity against Saccharomyces cerevisiae BY4741 assessed as decrease in fungal survival at 500 uM after 48 to 72 hrs by YPD plate-based assay; assay type: functional, organism-based
Summary of the method: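 At the end of the 500 μM SG-liquid microtiter assay, the entire well contents were spread onto YPD recovery plates. Plates were cultured a further 48 to 72 h at 30 °C to judge fungal survival.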

[16] = test system: Entamoeba histolytica; assay: Antiparasitic activity against Entamoeba histolytica HM-1:IMSS trophozoites assessed as parasite growth inhibition after 48 hrs by ATP bioluminescence-based CellTiter-Glo luminescent cell viability assay; assay type: functional, organism-based; summary of the method: as §1

Row | SMILES | inhibition of growth at 50 µM [1] | inhibition of growth at 50 µM [2] | inhibition of growth at 50 µM [3] | pIC50 [4] | pIC50 [5] | Activity [6] | Activity [7] | Activity [8] | Activity [9] | Activity [10] | Activity [11] | Activity [12] | Activity [13] | pIC50 [14] | growth inhibition (GI) [1] | Activity [15] | growth inhibition (GI) [2] | pIC50 [16]
1 | O=C1C(=O)N(CCCCCN2C(=O)C(=O)c3cc(Cl)ccc32)c2ccccc21 | 100% | 100% | 100% | 4.62 | 4.83 | Non-Toxic | Non-Toxic | Non-Toxic | Non-Toxic | – | – | – | – | – | – | – | – | –
2 | O=C1C(=O)N(CCN2C(=O)C(=O)c3cc(Cl)ccc32)c2ccccc21 | 73.6% | 3.82% | 78.8% | – | 4.55 | Non-Toxic | Non-Toxic | Non-Toxic | Non-Toxic | 100% | 50% | 25% | 100% | 4.82 | – | – | – | –
3 | O=C1C(=O)N(CCCCCCBr)c2ccccc21 | – | 98.9% | 86.6% | 4.61 | – | Non-Toxic | Non-Toxic | Non-Toxic | Non-Toxic | 100% | 0% | 0% | 75 - 100% | – | inactive | inactive | – | –
4 | O=C1C(=O)N(CCCCCN2C(=O)C(=O)c3cc(F)ccc32)c2ccccc21 | – | – | 100% | – | 4.56 | Non-Toxic | Non-Toxic | Non-Toxic | Non-Toxic | 100% | 75% | 50% | 100% | – | inactive | – | inactive | –
5 | O=C1C(=O)N(CCCN2C(=O)C(=O)c3cc(F)ccc32)c2ccccc21 | – | 100% | 100% | 4.54 | – | Non-Toxic | Non-Toxic | Non-Toxic | Non-Toxic | – | – | – | – | 4.90 | inactive | – | – | –
6 | O=C1C(=O)N(CCCN2C(=O)C(=O)c3cc(Br)ccc32)c2ccccc21 | – | 19.3% | 100% | – | – | Non-Toxic | Non-Toxic | Non-Toxic | Non-Toxic | 100% | 50% | 25% | 100% | 5.43 | inactive | – | – | –
7 | O=C1C(=O)N(CCCCCCCCBr)c2ccccc21 | – | 100% | 100% | 4.74 | – | Non-Toxic | Non-Toxic | Non-Toxic | Non-Toxic | 100% | 0% | 0% | 75 - 100% | – | inactive | inactive | – | –
8 | Cc1ncc([N+](=O)[O-])n1CCO [METRONIDAZOLE] | – | – | – | 5.19 | – | – | – | – | – | – | – | – | – | – | – | – | – | 5.30
9 | O=C1C(=O)N(CCCCCBr)c2ccccc21 | 100% | 25.8% | 71.4% | – | – | Non-Toxic | Non-Toxic | Non-Toxic | Non-Toxic | 100% | 50% | 0% | 75 - 100% | – | – | – | – | 4.64
10 | O=C1C(=O)N(CCCCBr)c2ccccc21 | 8.47% | 20.9% | 89.8% | – | 4.84 | Non-Toxic | Non-Toxic | Non-Toxic | Non-Toxic | 100% | 50% | 0% | 75 - 100% | – | – | – | – | –
11 | O=C1C(=O)N(CCCCN2C(=O)C(=O)c3cc(Br)ccc32)c2ccccc21 | – | – | 100% | – | – | Non-Toxic | Non-Toxic | Non-Toxic | Non-Toxic | – | – | – | – | 4.60 | inactive | – | inactive | –
12 | O=C1C(=O)N(CCBr)c2ccccc21 | 7.23% | 47.2% | 62.5% | – | 4.63 | Non-Toxic | Non-Toxic | Non-Toxic | Non-Toxic | 100% | 75% | 25% | 75 - 100% | – | – | – | – | –

Source: ChEMBL document CHEMBL4261570, “Design, Synthesis and Preliminary Antimicrobial Evaluation of N-Alkyl Chain Tethered C-5 Functionalized Bis-Isatins” (Medchemcomm, 2017)
